Apaf-1 inh: human Apaf-1 inhibition; O14727; reconstituted apoptosome caspase-3 activity, DEVD-Rh110 fluorescence; inhibition, % at 20 µM; hit rate 0.71% among 330,000; AID 489030; active = inhibition of at least 40% at 20 µM;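 note: plate controls were DMSO wells for no effect and DEVD-CHO caspase inhibitor wells for full effect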
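detection = Rh110 fluorescence intensity | test system = biochemical Apaf-1 apoptosome reconstitution | also added = cytochrome c and DEVD-Rh110 substrate | schedule = 30 min plus 50 min, RT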
UBC13 polyUb: human UBC13 polyubiquitination inhibition. inhibition, % at 20 µM. hit rate 0.47% among 330,000. UBC13 polyubiquitin chain formation, TR-FRET; in the data active = inhibition above about 45%, passing the limit was not always enough
SENP8 block-1: SENP8 protease inhibition; hit rate 1.2% among 330,000; AID 2540; inhibition, % at 10 µM; purified SENP8, Z-RLRGG-aminoluciferin cleavage, luminescence; Q96LD8; in the data active = inhibition above about 50%
SENP8 block-2: SENP8 (human) protease inhibition. Q96LD8. recombinant SENP8, Nedd8 substrate fluorescence. inhibition, % at 20 µM. hit rate 0.64% among 360,000; in the data active = inhibition mostly above about 40%, no sharp cut-off; inactive = mostly below about 27%
SENP7 inh: blocks the human protease SENP7; recombinant SENP7, Z-RLRGG-aminoluciferin luminescence, 40 min; AID 434973; inhibition, % at 5 µM; hit rate 1.5% among 330,000;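 active = inhibition above about 50% at the single test dose, limit read from the data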;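 note: plate controls were DMSO with enzyme for no effect and no enzyme buffer wells for full effect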
Target sequence (Q9BQF6 706-1050 limits assumed): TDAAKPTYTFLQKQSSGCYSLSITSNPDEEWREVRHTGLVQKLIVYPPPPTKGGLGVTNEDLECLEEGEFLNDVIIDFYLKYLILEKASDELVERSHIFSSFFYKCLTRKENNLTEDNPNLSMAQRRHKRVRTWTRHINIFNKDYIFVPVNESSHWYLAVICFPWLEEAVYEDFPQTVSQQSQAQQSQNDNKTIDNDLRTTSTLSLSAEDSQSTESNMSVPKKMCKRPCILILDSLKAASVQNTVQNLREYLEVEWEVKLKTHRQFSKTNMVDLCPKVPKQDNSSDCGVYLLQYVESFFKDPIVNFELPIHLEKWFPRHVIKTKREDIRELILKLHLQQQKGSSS
SENP6 inh: blocks the human protease SENP6; Q9GZR1; Recombinant SENP6 catalytic domain, aminoluciferin luminescence; inhibition, % at 10 µM; hit rate 1.8% among 330,000;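 active = inhibition above about 50% at the single tested dose, limit read from the data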;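 note: plate controls were DMSO wells with enzyme for no effect and DMSO wells lacking enzyme for full effect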
SENP8 confirm: human SENP8 inhibition, confirmed | inhibition, % at 12.5 µM | hit rate 40% among 6,200 | shares compounds with SENP7 inh | Recombinant SENP8, Z-RLRGG-aminoluciferin luminescence, 60 min | AID 488912;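 active = mean inhibition across replicates above about 50%, limit read from the data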
SENP6 conf: human SENP6 inhibition, confirmed | shares compounds with SENP7 inh | recombinant SENP6, Z-RLRGG-aminoluciferin luminescence | inhibition, % at 12.5 µM | hit rate 58% among 6,200
SENP7 conf: human SENP7 inhibition, confirmed; hit rate 69% among 6,200; inhibition, % at 12.5 µM; shares compounds with SENP7 inh; recombinant SENP7, Z-RLRGG-aminoluciferin luminescence, 40 min
Casp3 select: caspase-3 inhibition (SENP selectivity assay); inhibition, % at 12.5 µM; purified caspase-3, Z-DEVD-aminoluciferin luminescence, 60 min; shares compounds with SENP7 inh; hit rate 60% among 6,200;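 active = mean inhibition above about 50%, limit read from the data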;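 note: plate controls were enzyme with DMSO for no effect and wells without caspase-3 for full effect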
Target sequence (P42574 28-227 limits assumed): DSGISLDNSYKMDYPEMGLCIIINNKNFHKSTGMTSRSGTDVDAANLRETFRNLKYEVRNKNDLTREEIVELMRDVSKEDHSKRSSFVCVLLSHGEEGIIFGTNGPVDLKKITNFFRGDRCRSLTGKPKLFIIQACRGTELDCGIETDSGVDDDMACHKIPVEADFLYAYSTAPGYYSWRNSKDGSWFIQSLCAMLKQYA
Luc interf: luminescence interference (SENP counter-screen); inhibition, % at 12.5 µM; hit rate 39% among 6,200; Pre-incubated SENP8/Z-RLRGG-aminoluciferin, luciferase luminescence interference; shares compounds with SENP7 inh;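 active = mean inhibition above about 50% when retested at one dose, limit read from the data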;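 note: plate controls were DMSO wells with completed reaction for no effect and substrate without enzyme for full effect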
Numbers without * were called inactive; . = no result shown. In the library only some 3% were active in any assay of this set; here they are far more common.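 Rule for the calls, unless noted: active = mean inhibition above about 50% in the one-dose retest (limit read from the data); inactive = the rest.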

SMILES	Apaf-1 inh	UBC13 polyUb	SENP8 block-1	SENP8 block-2	SENP7 inh	SENP6 inh	SENP8 confirm	SENP6 conf	SENP7 conf	Casp3 select	Luc interf
O=C(CNc1cccc2ccccc12)N/N=C/c1cccc(Oc2ccccc2)c1	18	-26	51*	-261	25	67*	7	-3	-6	-4	-4
COc1ccc(-c2ccc(SCC(=O)NC3CCCC3)nn2)cc1	.	.	.	11	.	.	.	.	.	.	.
COc1cc(/C=C2\C(=O)N(c3ccc(NC(C)=O)cc3)N=C2c2ccccc2)ccc1O	39	-171	5	10	33	32	.	.	.	.	.
O=C(Oc1ccc(-c2ccccc2)cc1)N1CCCCC1	7	1	18	0	33	53*	-4	-5	-6	-2	-4
O=C(Nc1cc(-c2ccccc2)[nH]n1)c1ccccc1	2	7	59*	1	62*	80*	68*	62*	88*	63*	71*
COc1ccc(C(=O)O/N=C2\CCCc3nonc32)cc1	3	8	1	18	0	-4	.	.	.	.	.
CCCCNc1c(-c2ccc(SC(C)CC)cc2)nc2ccccn12 (stereo not given)	32	36	74*	-451	83*	97*	73*	64*	94*	82*	83*
O=C(c1cc(-c2cccs2)on1)N1CCc2ccccc2C1	12	2	-8	14	52*	3	-3	-3	9	0	-4
COc1nccnc1NS(=O)(=O)c1ccc(N=Cc2c(C)[nH]n(-c3ccc(Cl)cc3)c2=O)cc1	0	6	-3	.	-4	4	.	.	.	.	.
Cc1ccc(-c2csc(NC(=O)c3ccc(F)cc3)c2C(=O)O)cc1	7	1	90*	-24	58*	94*	-2	91*	90*	89*	68*
O=C(O)C(Cc1ccccc1)N1Cc2ccccc2C1=O (stereo not given)	-5	7	-2	19	-6	-6	.	.	.	.	.
CC(C)NC(=O)C1(C)CCN1CCC(=O)c1ccccc1 (stereo not given)	.	.	.	5	.	.	.	.	.	.	.
CCC(C)(C)C1CCC(=NNC(=S)Nc2cccnc2)CC1 (stereo not given)	3	-1	9	-1	6	12	.	.	.	.	.
O=c1oc(-c2cccc([N+](=O)[O-])c2)nc2ccccc12	7	11	27	5	2	24	.	.	.	.	.
N/C(=N\N=C\c1cccc(O)c1)c1nonc1N	-3	4	95*	18	97*	95*	97*	99*	102*	98*	94*
c1ccc(-c2noc(-c3cccnc3)n2)cc1	-16	6	58*	12	7	76*	3	60*	88*	77*	16
Cn1c2ccccc2c(=O)c2ccc(C#Cc3ccccn3)cc21	19	-1	-12	.	3	13	.	.	.	.	.
CCc1ccc(/C=C2\SC(=S)N(CCCC(=O)Nc3ccc(C(=O)O)cc3)C2=O)cc1	27	-31	94*	19	83*	92*	93*	97*	98*	77*	55*
Cc1c(NC(=O)c2ccc(NC(=O)C3CC3)cc2)cccc1C(=O)O	5	4	27	8	57*	53*	48	44	77*	15	35
C[C@H]1CN([C@@H](C)CO)S(=O)(=O)c2ccc(C#Cc3cccnc3)cc2O[C@@H]1CN(C)C(=O)Nc1ccc2c(c1)OCO2	.	.	.	11	.	.	.	.	.	.	.
COc1ccc(C(=O)Nc2cccc(C)c2)cc1	-7	1	78*	16	90*	92*	84*	86*	99*	92*	85*
O=C(Nc1ccccc1)Nc1cccc(Cl)c1	4	2	35	15	55*	60*	58*	58*	86*	44	71*
O=C(NCCC(=O)N1CCN(c2ccccc2O)CC1)c1ccc(Br)cc1	2	-7	-6	20	-10	-5	.	.	.	.	.
O=c1oc(-c2ccccc2)nc2sc3c(c12)CCC3	1	4	20	-72	88*	91*	51*	50	40	64*	29
O=C(NNC(=O)c1cc2ccccc2cc1O)c1cccs1	-3	7	95*	-17	87*	93*	97*	98*	102*	97*	91*
SMILES	Apaf-1 inh	UBC13 polyUb	SENP8 block-1	SENP8 block-2	SENP7 inh	SENP6 inh	SENP8 confirm	SENP6 conf	SENP7 conf	Casp3 select	Luc interf
CCOc1ccc(-c2cccc(NS(=O)(=O)c3cccc([N+](=O)[O-])c3)c2)nn1	.	.	.	13	.	.	.	.	.	.	.
CCc1nc2c(OCCn3cccc3)cccn2c1N(C)C(=O)C1CC1	.	.	.	-6	.	.	.	.	.	.	.
Cc1cc(C(=O)Nc2ccc(Br)cc2)cs1	3	0	5	6	60*	41	2	22	28	42	3
O=[N+]([O-])c1cccc(CSc2nc3ccccc3[nH]2)c1	-8	-6	-14	21	-5	-17	.	.	.	.	.
NC(=O)c1ccc(-c2ccc(N3C(c4ccsc4)=Cc4ccc(F)cc4C3CC(=O)c3ccco3)cc2)cc1 (stereo not given)	.	.	.	-180	.	.	.	.	.	.	.
CCC(=O)Nc1cccc(NC(=O)c2cc3ccccc3o2)c1	-11	1	54*	22	74*	67*	74*	67*	88*	74*	70*
NC(=Nc1ccc(Br)cc1)c1ccccc1	-15	0	-14	6	4	-8	.	.	.	.	.
COc1cc(/C=C2\C(=O)N(c3ccc(S(N)(=O)=O)cc3)N=C2C)ccc1OC(=O)c1ccco1	91*	-64	26	57*	70*	76*	12	35	-2	5	-1
O=C(N/N=C/c1ccccc1)c1n[nH]c2c1CCCC2	-2	-2	47	-2	50*	58*	12	39	69*	76*	13
COc1ccc(C(=O)Nc2cc(OC)cc(OC)c2)cc1	4	7	81*	15	89*	87*	86*	83*	96*	88*	83*
O=C(Cn1cc(SCc2ccc(F)cc2)c2ccccc21)N1CCOCC1	4	10	16	18	22	58*	50*	48	79*	27	36
COc1ccc2nc(-c3ccccn3)[nH]c2c1	3	-4	59*	-412	82*	77*	78*	73*	93*	89*	73*
Clc1ccc(C2[C@H]3CN(Cc4ccc(-c5ccccc5)cc4)[C@H](c4ccccc4)C34CC2(c2cccnc2)C4)cn1 (stereo not given in full)	22	-5	-22	.	10	-20	.	.	.	.	.
Cc1cc(C)n2nc(C(=O)OCC(=O)c3ccccc3Cl)nc2n1	-14	6	1	-8	2	0	.	.	.	.	.
CN(C)CCNC(=O)c1cccc(-c2cc(NC=O)c3ncc(-c4cccc(C(F)(F)F)c4)n3c2)c1	.	.	.	-312	.	.	.	.	.	.	.
O=C1NC[C@H](CCCCN2C[C@H](Cc3ccccc3)N(CCC3CCCCC3)C(=O)C2=O)N(CCc2ccc(O)cc2)C1=O	.	.	.	10	.	.	.	.	.	.	.

Screening data (PubChem)
